# Experimental data from different studies.
# Lines come from different studies, so protocols differ.
# APC: Adenomatous polyposis coli protein (APC, Homo sapiens, UniProt P25054)
# AVPR2: Vasopressin V2 receptor (AVPR2, Homo sapiens, UniProt P30518)
# Palmitoyl-protein thioesterase 1: Palmitoyl-protein thioesterase 1 (Homo sapiens, UniProt P50897)
# HTR1E: 5-hydroxytryptamine receptor 1E (HTR1E, Homo sapiens, UniProt P28566)
# CSNK1A1/CRBN: Cereblon/Casein kinase I alpha (CSNK1A1/CRBN, Homo sapiens, UniProt P48729+Q96SW2)
SMILES,target,read-out,mode,method,endpoint,result
CSc1nccc(C(=O)N[C@@H](CCC(=O)O)C(=O)N[C@@H](Cc2ccc3ccccc3c2)C(=O)N[C@@H](CC(C)C)C(=O)NC2CC2c2ccccc2)n1 (stereo partly drawn),APC,binding,,SPR,Kd,0.62 µM
CN(C)c1ncnc2c1ncn2[C@@H]1O[C@H](CO)[C@@H](O)[C@H]1O,"Adenosine receptor A3 (ADORA3, Homo sapiens, UniProt P0DMS8, L264Q)",G protein activation,agonist,,EC50,3.5 µM
CCc1ccc(/N=C(/Nc2nnc(C)s2)N2N=C(C)SC2c2ccc(C)cc2)cc1 (stereo not drawn),AVPR2,cAMP,positive allosteric modulator,,EC50,15.8 µM
CCN(CC)Cc1cc(Nc2ccnc3cc(Cl)ccc23)ccc1O,Palmitoyl-protein thioesterase 1,binding,,MST,Kd,0.076 µM
CCCCCCCC/C=C\CCCCCCCC(=O)O,"Myoglobin (MB, Homo sapiens, UniProt P02144, K46M)",binding,,absorbance,Kd,13.1 µM
COc1cccc(C(=O)N[C@@H](CCC(=O)O)C(=O)N[C@@H](Cc2ccc3ccccc3c2)C(=O)N[C@@H](CC(C)C)C(=O)NC2CC2c2ccccc2)c1 (stereo partly drawn),APC,ligand displacement,,FP,IC50,38.9 µM
CC1=NN(/C(=N/c2nnc(C)s2)Nc2ccc(C)c(C)c2)C(c2ccc(-c3ccccc3C(F)(F)F)cc2)S1 (stereo not drawn),AVPR2,cAMP,positive allosteric modulator,,EC50,36 µM
CC(C)C[C@H](NC(=O)[C@H](Cc1ccc2ccccc2c1)NC(=O)[C@H](CCC(=O)O)NC(=O)c1cccc(Br)c1)C(=O)NC1CC1c1ccccc1 (stereo partly drawn),APC,ligand displacement,,FP,IC50,11.2 µM
CC(C)=CCNc1ncnc2c1ncn2[C@@H]1O[C@H](CO)[C@@H](O)[C@H]1O,"Adenosine receptor A3 (ADORA3, Homo sapiens, UniProt P0DMS8, L264F)",G protein activation,agonist,,EC50,3.4 µM
CC(C)C[C@H](NC(=O)[C@H](Cc1ccc2ccccc2c1)NC(=O)[C@H](CCC(=O)O)NC(=O)c1cccc([N+](=O)[O-])c1)C(=O)NC1CC1c1ccccc1 (stereo partly drawn),APC,ligand displacement,,FP,IC50,41.7 µM
CC1=NN(/C(=N/c2nnc(C)s2)Nc2ccc(C)c(C)c2)C(c2cc(F)c(F)c(F)c2F)S1 (stereo not drawn),AVPR2,cAMP,positive allosteric modulator,,EC50,> 50 µM
CCCN1C[C@H](CSC)C[C@@H]2c3cccc4[nH]cc(c34)C[C@H]21,HTR1E,G protein activation,agonist,BRET,EC50,1.9 µM
Nc1nnc(-c2ccccc2O)cc1N1CCN(Cc2ccc(OCCOCCNc3cccc4c3C(=O)N(C3CCC(=O)NC3=O)C4=O)c(F)c2)CC1 (stereo not drawn),"SWI/SNF-related matrix-associated actin-dependent regulator of chromatin subfamily A member 2 (SMARCA2, Homo sapiens, UniProt P51531)",protein level,degrader,western blot,DC50,0.064 µM
O=C1c2ccccc2-n2c1nc1ccccc1c2=O,"Glutathione S-transferase P (GSTP1, Homo sapiens, UniProt P09211)",binding,,,Kd,30.1 µM
O=C1c2ccccc2S(=O)(=O)N1CCCCN1CCN(c2ncccn2)CC1,HTR1E,G protein activation,agonist,BRET,EC50,0.628 µM
CC1=NN(/C(=N/c2nnc(C)s2)Nc2ccc(C)c(C)c2)C(c2ccc(F)c(F)c2)S1 (stereo not drawn),AVPR2,cAMP,positive allosteric modulator,,EC50,> 50 µM
Cc1nc2n(c(=O)c1CCN1CCC(c3noc4cc(F)ccc34)CC1)CCCC2O (stereo not drawn),"RNA cytidine acetyltransferase (Homo sapiens, UniProt Q9H0A0)",binding,,ITC,Kd,12.8 µM
Cc1cc(C(=O)N[C@@H](CCC(=O)O)C(=O)N[C@@H](Cc2ccc3ccccc3c2)C(=O)N[C@@H](CC(C)C)C(=O)NC2CC2c2ccccc2)ccn1 (stereo partly drawn),APC,ligand displacement,,FP,IC50,40.7 µM
Cc1ccc(CNc2cccc3c2CN(C)N(C2CCC(=O)NC2=O)C3=O)cc1 (stereo not drawn),CSNK1A1/CRBN,protein level,degrader,luciferase,DC50,0.97 µM
C=C[C@H]1C[N@@]2CC[C@H]1C[C@H]2[C@H](O)c1ccnc2ccc(OC)cc12,Palmitoyl-protein thioesterase 1,binding,,MST,Kd,0.256 µM
CC1=NN(/C(=N/c2nnc(C)s2)Nc2ccc(C)c(C)c2)C(c2ccc(C(C)(C)C)cc2)S1 (stereo not drawn),AVPR2,cAMP,positive allosteric modulator,,EC50,> 50 µM
Cc1ccc(Sc2ccccc2N2CCNCC2)c(C)c1,HTR1E,G protein activation,agonist,BRET,EC50,1.96 µM
CN1Cc2c(N)cccc2C(=O)N1C1CCC(=O)NC1=O (stereo not drawn),CSNK1A1/CRBN,protein level,degrader,luciferase,DC50,> 10 µM
COc1ccc(CC2NCCc3c2[nH]c2ccc(C)cc32)c(Cl)c1OC (stereo not drawn),HTR1E,G protein activation,agonist,BRET,EC50,2.43 µM
CC1=NN(/C(=N/c2nnc(C)s2)Nc2ccc(C)c(C)c2)C(c2cc(F)c(F)c(F)c2)S1 (stereo not drawn),AVPR2,cAMP,positive allosteric modulator,,EC50,> 50 µM
O=C(CCCCCN1CCN(c2ccccc2-c2ccccc2)CC1)NC1CCCc2ccccc21 (stereo not drawn),HTR1E,G protein activation,agonist,BRET,EC50,1.75 µM
CC1=NN(/C(=N\c2ccccc2C)Nc2nnc(C)s2)C(c2ccc(C)cc2)S1 (stereo not drawn),AVPR2,cAMP,positive allosteric modulator,,EC50,20.8 µM
CSc1ncc(Br)c(C(=O)N[C@@H](CCC(=O)O)C(=O)N[C@@H](Cc2ccc3ccccc3c2)C(=O)N[C@@H](CC(C)C)C(=O)N[C@@H]2C[C@H]2c2ccccc2)n1,APC,binding,,SPR,Kd,0.23 µM
CC1=NN(/C(=N/c2nnc(C)s2)Nc2ccc(C)c(C)c2)C(c2ccc(C(F)(F)F)cc2)S1 (stereo not drawn),AVPR2,cAMP,positive allosteric modulator,,EC50,> 50 µM
CCCNC(=O)NS(=O)(=O)c1ccc(Cl)cc1,Palmitoyl-protein thioesterase 1,binding,,MST,Kd,0.201 µM
CC(C)C[C@H](NC(=O)[C@H](Cc1ccccc1)NC(=O)[C@H](CCC(=O)O)NC(=O)c1ccncn1)C(=O)NC1CC1c1ccccc1 (stereo partly drawn),APC,binding,,SPR,Kd,67 µM
Cc1cc(C(C)(C)C)c(O)c(C)c1CC1=NCCN1,HTR1E,G protein activation,agonist,BRET,EC50,0.516 µM
COC(=O)[C@]12CCC(C)(C)C[C@H]1[C@H]1C(=O)C=C3[C@@]4(C)C=C(C#N)C(=O)C(C)(C)[C@@H]4CC[C@@]3(C)[C@]1(C)CC2,"Epidermal growth factor receptor (EGFR, Homo sapiens, UniProt P00533)",binding,,MST,Kd,79 µM
